# Assay results reported in ChEMBL document CHEMBL4190249, “Antiproliferative and apoptotic activities of sequence-specific histone acetyltransferase inhibitors” (Eur J Med Chem, 2017).
# Activity calls are given as the source filed them. The calls are words filed in the database; no cut-off is given here.
# Key:
# A549 [1] = assay: Upregulation of GAS6-AS1 gene expression in human A549 cells at 2 uM after 48 hrs by microarray analysis relative to control; assay type: functional
# Summary of the method: (§1)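 A549 cells plated at 2×10^5 cells/well, treated 48 h at 2 μM, with DMSO vehicle as control. Whole-genome transcriptional profiling followed the manufacturer's protocol. Total RNA integrity was checked by Bioanalyzer before arraying.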
# [2] = biological target: Cellular tumor antigen p53 (Homo sapiens) (UniProt P04637); assay: Activation of p53 in human A549 cells assessed as upregulation of SPATA18 gene expression at 2 uM after 48 hrs by microarray analysis relative to control; assay type: cell-based; summary of the method: as §1
# Cellular tumor antigen p53 (Homo sapiens), sequence (P04637 whole entry, looked up): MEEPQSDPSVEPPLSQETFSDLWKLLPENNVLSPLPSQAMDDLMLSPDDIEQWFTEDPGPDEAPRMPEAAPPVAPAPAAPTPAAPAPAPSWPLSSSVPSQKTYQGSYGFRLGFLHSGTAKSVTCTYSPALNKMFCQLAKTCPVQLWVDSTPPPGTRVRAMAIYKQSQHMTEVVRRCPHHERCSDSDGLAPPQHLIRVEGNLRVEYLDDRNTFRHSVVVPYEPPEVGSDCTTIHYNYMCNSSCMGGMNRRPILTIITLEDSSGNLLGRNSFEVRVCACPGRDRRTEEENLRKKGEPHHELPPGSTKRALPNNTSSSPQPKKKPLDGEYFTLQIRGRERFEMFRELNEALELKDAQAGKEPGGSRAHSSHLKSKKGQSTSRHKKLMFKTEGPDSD
# A549 [3] = assay: Downregulation of GUSBP3 gene expression in human A549 cells at 2 uM after 48 hrs by microarray analysis relative to control; assay type: functional; summary of the method: as §1
# A549 [4] = assay: Upregulation of MIR3189 gene expression in human A549 cells at 2 uM after 48 hrs by microarray analysis relative to control; assay type: functional; summary of the method: as §1
# [5] = biological target: Cellular tumor antigen p53 (Homo sapiens) (UniProt P04637); assay: Activation of p53 in human A549 cells assessed as upregulation of EDA2R gene expression at 2 uM after 48 hrs by microarray analysis relative to control; assay type: cell-based; summary of the method: as §1
# A549 [6] = assay: Downregulation of TAS2R30 gene expression in human A549 cells at 2 uM after 48 hrs by microarray analysis relative to control; assay type: functional; summary of the method: as §1
# [7] = biological target: Cellular tumor antigen p53 (Homo sapiens) (UniProt P04637); assay: Activation of p53 in human A549 cells assessed as upregulation of SESN1 gene expression at 2 uM after 48 hrs by microarray analysis relative to control; assay type: cell-based; summary of the method: as §1
# A549 [8] = assay: Downregulation of ASNS gene expression in human A549 cells at 2 uM after 48 hrs by microarray analysis relative to control; assay type: functional; summary of the method: as §1
# [9] = biological target: Cellular tumor antigen p53 (Homo sapiens) (UniProt P04637); assay: Activation of p53 in human A549 cells assessed as upregulation of DDB2 gene expression at 2 uM after 48 hrs by microarray analysis relative to control; assay type: cell-based; summary of the method: as §1
# [10] = biological target: Cellular tumor antigen p53 (Homo sapiens) (UniProt P04637); assay: Activation of p53 in human A549 cells assessed as downregulation of STC2 gene expression at 2 uM after 48 hrs by microarray analysis relative to control; assay type: cell-based; summary of the method: as §1
# A549 [11] = assay: Upregulation of SULF2 gene expression in human A549 cells at 2 uM after 48 hrs by microarray analysis relative to control; assay type: functional; summary of the method: as §1
# [12] = biological target: Cellular tumor antigen p53 (Homo sapiens) (UniProt P04637); assay: Activation of p53 in human A549 cells assessed as upregulation of CD70 gene expression at 2 uM after 48 hrs by microarray analysis relative to control; assay type: cell-based; summary of the method: as §1
# A549 [13] = assay: Downregulation of ULBP1 gene expression in human A549 cells at 2 uM after 48 hrs by microarray analysis relative to control; assay type: functional; summary of the method: as §1
# A549 [14] = assay: Upregulation of GDF15 gene expression in human A549 cells at 2 uM after 48 hrs by microarray analysis relative to control; assay type: functional; summary of the method: as §1
# A549 [15] = assay: Upregulation of CDKN1A gene expression in human A549 cells at 2 uM after 48 hrs by microarray analysis relative to control; assay type: functional; summary of the method: as §1
# A549 [16] = assay: Antiproliferative activity against human A549 cells at 0.1 to 10 uM after 96 hrs by WST8 assay; assay type: functional, cell-based
# Summary of the method: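 Cells seeded at 5×10^3 per well and grown 24 h at 37°C, 5% CO2. A549 medium was DMEM with 10% FBS and 2 mM L-glutamine. SW620 medium had 10% FBS and 1% penicillin/streptomycin. Medium was then replaced with conjugate at 0.1, 1, 5 or 10 μM for 96 h. WST-8 reagent was added and absorbance read at 450 nm. Results are mean ± SD.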
# A549 [17] = assay: Upregulation of ABCA12 gene expression in human A549 cells at 2 uM after 48 hrs by microarray analysis relative to control; assay type: functional; summary of the method: as §1
# [18] = biological target: Cellular tumor antigen p53 (Homo sapiens) (UniProt P04637); assay: Activation of p53 in human A549 cells assessed as upregulation of BTG2 gene expression at 2 uM after 48 hrs by microarray analysis relative to control; assay type: cell-based; summary of the method: as §1
# [19] = biological target: Cellular tumor antigen p53 (Homo sapiens) (UniProt P04637); assay: Activation of p53 in human A549 cells assessed as upregulation of MDM2 gene expression at 2 uM after 48 hrs by microarray analysis relative to control; assay type: cell-based; summary of the method: as §1
# [20] = biological target: Cellular tumor antigen p53 (Homo sapiens) (UniProt P04637); assay: Activation of p53 in human A549 cells assessed as downregulation of CHAC1 gene expression at 2 uM after 48 hrs by microarray analysis relative to control; assay type: cell-based; summary of the method: as §1
# [21] = biological target: Cellular tumor antigen p53 (Homo sapiens) (UniProt P04637); assay: Activation of p53 in human A549 cells assessed as upregulation of TP53INP1 gene expression at 2 uM after 48 hrs by microarray analysis relative to control; assay type: cell-based; summary of the method: as §1
# dsDNA [22] = assay: Binding affinity to 5'-ACTTATCCACTATAGA-3'/3'-TGAATAGGTGATATCT-5' dsDNA (unknown origin) assessed as change in melting temperature at 2.5 uM by spectrophotometric method; assay type: nucleic-acid assay
# A549 [23] = assay: Upregulation of UIMC1 gene expression in human A549 cells at 2 uM after 48 hrs by microarray analysis relative to control; assay type: functional; summary of the method: as §1
# A549 [24] = assay: Induction of apoptosis in human A549 cells at 2 uM after 48 hrs by Annexin V-FITC/ethidium homodimer-3/Hoechst 33342 staining based fluorescence microscopic method; assay type: functional, cell-based
# Summary of the method: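 A549 cells seeded in chamber slides at 2×10^4 cells/well and exposed to 2 μM for 48 h; vehicle control 0.1% DMSO. Cells were washed in binding buffer and stained with FITC-annexin V (apoptotic), ethidium homodimer III (necrotic) and Hoechst 33342 (all nuclei), then imaged by confocal fluorescence microscopy.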
# [25] = biological target: T1, Histone acetyltransferase p300 (Homo sapiens, UniProt Q09472); assay: Inhibition of p300 (unknown origin) using H3 peptide and acetyl-coA as substrate by fluorometric assay
# T1 sequence (Q09472 whole entry, the tested form may be a part): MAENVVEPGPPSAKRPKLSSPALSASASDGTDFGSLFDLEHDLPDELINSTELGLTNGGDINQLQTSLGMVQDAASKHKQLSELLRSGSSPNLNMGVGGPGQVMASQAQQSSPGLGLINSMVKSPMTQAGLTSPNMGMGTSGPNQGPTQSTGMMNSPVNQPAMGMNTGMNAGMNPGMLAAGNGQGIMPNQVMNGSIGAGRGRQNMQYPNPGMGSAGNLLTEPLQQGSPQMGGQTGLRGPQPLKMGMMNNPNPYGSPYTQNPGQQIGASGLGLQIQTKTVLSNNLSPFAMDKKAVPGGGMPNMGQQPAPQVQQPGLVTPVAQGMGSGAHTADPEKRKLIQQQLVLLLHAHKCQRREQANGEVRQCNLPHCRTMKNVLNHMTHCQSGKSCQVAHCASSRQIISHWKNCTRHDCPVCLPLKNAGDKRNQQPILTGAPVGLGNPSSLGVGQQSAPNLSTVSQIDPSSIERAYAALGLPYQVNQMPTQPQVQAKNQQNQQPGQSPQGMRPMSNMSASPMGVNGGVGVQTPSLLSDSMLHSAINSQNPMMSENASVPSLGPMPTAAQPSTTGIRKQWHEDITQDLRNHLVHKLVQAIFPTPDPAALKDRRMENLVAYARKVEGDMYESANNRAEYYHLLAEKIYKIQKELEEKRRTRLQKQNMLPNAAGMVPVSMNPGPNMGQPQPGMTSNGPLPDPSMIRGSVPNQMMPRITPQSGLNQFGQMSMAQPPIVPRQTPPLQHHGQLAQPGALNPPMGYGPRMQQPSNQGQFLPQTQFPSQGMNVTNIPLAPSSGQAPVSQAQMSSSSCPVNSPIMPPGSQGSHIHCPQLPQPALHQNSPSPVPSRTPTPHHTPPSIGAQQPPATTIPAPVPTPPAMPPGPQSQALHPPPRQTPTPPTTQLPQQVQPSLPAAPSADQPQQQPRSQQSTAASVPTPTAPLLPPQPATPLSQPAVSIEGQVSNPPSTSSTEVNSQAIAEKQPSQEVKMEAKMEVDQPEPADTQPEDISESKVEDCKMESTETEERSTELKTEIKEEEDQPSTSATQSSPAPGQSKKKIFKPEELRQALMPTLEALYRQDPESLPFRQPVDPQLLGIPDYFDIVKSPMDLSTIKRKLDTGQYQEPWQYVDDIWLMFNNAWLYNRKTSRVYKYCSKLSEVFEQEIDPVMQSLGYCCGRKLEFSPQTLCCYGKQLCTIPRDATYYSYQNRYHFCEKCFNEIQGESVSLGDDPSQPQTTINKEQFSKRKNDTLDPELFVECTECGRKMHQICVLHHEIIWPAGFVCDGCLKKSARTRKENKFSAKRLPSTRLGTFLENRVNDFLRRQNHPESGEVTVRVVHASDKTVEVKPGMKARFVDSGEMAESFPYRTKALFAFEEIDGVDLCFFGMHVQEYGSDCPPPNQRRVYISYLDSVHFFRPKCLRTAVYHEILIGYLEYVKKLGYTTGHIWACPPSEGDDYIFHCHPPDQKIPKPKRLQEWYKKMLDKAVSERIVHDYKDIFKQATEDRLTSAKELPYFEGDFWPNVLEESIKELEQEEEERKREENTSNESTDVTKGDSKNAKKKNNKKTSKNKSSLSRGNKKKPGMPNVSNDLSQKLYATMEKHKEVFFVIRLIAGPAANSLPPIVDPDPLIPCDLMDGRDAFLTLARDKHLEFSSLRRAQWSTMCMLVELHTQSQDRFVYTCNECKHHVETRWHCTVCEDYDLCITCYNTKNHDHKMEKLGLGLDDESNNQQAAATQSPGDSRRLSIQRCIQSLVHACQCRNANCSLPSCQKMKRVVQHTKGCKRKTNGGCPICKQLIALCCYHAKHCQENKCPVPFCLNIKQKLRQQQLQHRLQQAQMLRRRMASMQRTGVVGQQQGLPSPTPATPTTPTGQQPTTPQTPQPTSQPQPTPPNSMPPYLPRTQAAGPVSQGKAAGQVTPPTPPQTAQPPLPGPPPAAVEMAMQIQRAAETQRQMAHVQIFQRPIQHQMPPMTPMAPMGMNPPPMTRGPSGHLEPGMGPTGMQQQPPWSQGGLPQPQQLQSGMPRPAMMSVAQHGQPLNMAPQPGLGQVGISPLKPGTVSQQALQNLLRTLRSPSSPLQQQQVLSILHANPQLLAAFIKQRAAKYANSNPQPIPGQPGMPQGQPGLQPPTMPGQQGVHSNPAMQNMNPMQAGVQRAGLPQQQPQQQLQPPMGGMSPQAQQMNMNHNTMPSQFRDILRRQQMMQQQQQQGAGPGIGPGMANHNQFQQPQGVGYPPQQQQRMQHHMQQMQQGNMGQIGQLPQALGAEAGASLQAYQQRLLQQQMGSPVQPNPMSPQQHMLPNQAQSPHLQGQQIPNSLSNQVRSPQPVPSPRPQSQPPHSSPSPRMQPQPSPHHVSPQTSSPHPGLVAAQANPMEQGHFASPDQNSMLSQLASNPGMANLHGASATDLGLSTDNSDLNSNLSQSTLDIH
# Summary of the method: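 Fluorometric HAT kit assay with recombinant p300 core domain as enzyme and acetyl-CoA plus H3 histone peptide as substrates. Effectors were tested at 1 and 5 μM. HeLa nuclear extract served as positive control, and 0.5% DMSO was set as 100% activity.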
# A549 [26] = assay: Upregulation of WDR63 gene expression in human A549 cells at 2 uM after 48 hrs by microarray analysis relative to control; assay type: functional; summary of the method: as §1
# [27] = biological target: Cellular tumor antigen p53 (Homo sapiens) (UniProt P04637); assay: Activation of p53 in human A549 cells assessed as upregulation of CYFIP2 gene expression at 2 uM after 48 hrs by microarray analysis relative to control; assay type: cell-based; summary of the method: as §1
# dsDNA [28] = assay: Binding affinity to 5'-ACTTATTCCATATAGA-3'/3'-TGAATAAGGTATATCT-5' dsDNA (unknown origin) assessed as change in melting temperature at 2.5 uM by spectrophotometric method; assay type: nucleic-acid assay
# A549 [29] = assay: Upregulation of MIR3685 gene expression in human A549 cells at 2 uM after 48 hrs by microarray analysis relative to control; assay type: functional; summary of the method: as §1
# A549 [30] = assay: Upregulation of NEFL gene expression in human A549 cells at 2 uM after 48 hrs by microarray analysis relative to control; assay type: functional; summary of the method: as §1
# A549 [31] = assay: Upregulation of ANKRD1 gene expression in human A549 cells at 2 uM after 48 hrs by microarray analysis relative to control; assay type: functional; summary of the method: as §1
# [32] = biological target: Cellular tumor antigen p53 (Homo sapiens) (UniProt P04637); assay: Activation of p53 in human A549 cells assessed as upregulation of FDXR gene expression at 2 uM after 48 hrs by microarray analysis relative to control; assay type: cell-based; summary of the method: as §1
# A549 [33] = assay: Upregulation of SCARNA7 gene expression in human A549 cells at 2 uM after 48 hrs by microarray analysis relative to control; assay type: functional; summary of the method: as §1
# A549 [34] = assay: Downregulation of SNORA9 gene expression in human A549 cells at 2 uM after 48 hrs by microarray analysis relative to control; assay type: functional; summary of the method: as §1
# A549 [35] = assay: Upregulation of MIR4713 gene expression in human A549 cells at 2 uM after 48 hrs by microarray analysis relative to control; assay type: functional; summary of the method: as §1
# A549 [36] = assay: Upregulation of POLH gene expression in human A549 cells at 2 uM after 48 hrs by microarray analysis relative to control; assay type: functional; summary of the method: as §1
# [37] = biological target: Cellular tumor antigen p53 (Homo sapiens) (UniProt P04637); assay: Activation of p53 in human A549 cells assessed as upregulation of FAS gene expression at 2 uM after 48 hrs by microarray analysis relative to control; assay type: cell-based; summary of the method: as §1
# [38] = biological target: Cellular tumor antigen p53 (Homo sapiens) (UniProt P04637); assay: Activation of p53 in human A549 cells assessed as downregulation of CARS gene expression at 2 uM after 48 hrs by microarray analysis relative to control; assay type: cell-based; summary of the method: as §1
# A549 [39] = assay: Downregulation of ALDH1L2 gene expression in human A549 cells at 2 uM after 48 hrs by microarray analysis relative to control; assay type: functional; summary of the method: as §1
# [40] = biological target: T1, Histone acetyltransferase p300; assay: Inhibition of p300 (unknown origin) at 1 to 5 uM sing H3 peptide and acetyl-coA as substrate by fluorometric assay
# Summary of the method: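 Fluorometric HAT kit assay with recombinant p300 core domain as enzyme and acetyl-CoA plus H3 histone peptide as substrates. Released CoA-SH reacts with a developer, read at Ex/Em 535/587 nm. Effectors were tested at 1 and 5 μM. HeLa nuclear extract served as positive control, and 0.5% DMSO was set as 100% activity.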
# NCI-H157 = assay: Anticlonogenic activity against human NCI-H157 cells after 10 days; assay type: functional, cell-based; conditions: NCI-H157, 240 h
# NCI-H460 = assay: Anticlonogenic activity against human NCI-H460 cells after 10 days; assay type: functional, cell-based; conditions: NCI-H460, 240 h
# A549 [41] = assay: Anticlonogenic activity against human A549 cells after 10 days; assay type: functional, cell-based; conditions: A549, 240 h
smiles,measurement,setting,value
CC1=NN(c2ccc(C(=O)NCCOCCOCC(=O)NCCC(=O)Nc3cn(C)c(C(=O)Nc4cc(C(=O)Nc5cn(C)c(C(=O)Nc6cn(C)c(C(=O)NCCCC(=O)Nc7cc(C(=O)Nc8cc(C(=O)Nc9cc(C(=O)Nc%10cc(C(=O)NCCCN(C)C)n(C)c%10)n(C)c9)n(C)c8)n(C)c7)n6)n5)n(C)c4)n3)cc2)C(=O)/C1=C/c1ccc(-c2cc(C)c(C)cc2[N+](=O)[O-])o1,Activity,A549 [1],inactive
same,Activity,[2],inactive
same,Activity,A549 [3],inactive
same,Activity,A549 [4],inactive
same,Activity,[5],inactive
same,Activity,A549 [6],inactive
same,Activity,[7],inactive
same,Activity,A549 [8],inactive
same,Activity,[9],inactive
same,Activity,[10],inactive
same,Activity,A549 [11],inactive
same,Activity,[12],inactive
same,Activity,A549 [13],inactive
same,Activity,A549 [14],inactive
same,Activity,A549 [15],inactive
same,Activity,A549 [16],Active
same,Activity,A549 [17],inactive
same,Activity,[18],inactive
same,Activity,[19],inactive
same,Activity,[20],inactive
same,Activity,[21],inactive
same,ΔTm,dsDNA [22],20.9 °C
same,Activity,A549 [23],inactive
same,Activity,A549 [24],inactive
same,IC50,[25],3.9 to 4.2 µM
same,Activity,A549 [26],inactive
same,Activity,[27],inactive
same,ΔTm,dsDNA [28],13.6 °C
same,Activity,A549 [29],inactive
same,Activity,A549 [30],inactive
same,Activity,A549 [31],inactive
same,Activity,[32],inactive
same,Activity,A549 [33],inactive
same,Activity,A549 [34],inactive
same,Activity,A549 [35],inactive
same,Activity,A549 [36],inactive
same,Activity,[37],inactive
same,Activity,[38],inactive
same,Activity,A549 [39],inactive
CC(=O)Nc1cc(C(=O)Nc2cn(C)c(C(=O)Nc3cn(C)c(C(=O)Nc4cc(C(=O)NCCCC(=O)Nc5cc(C(=O)Nc6cc(C(=O)Nc7cc(C(=O)Nc8cc(C(=O)NCCCN(C)C)n(C)c8)n(C)c7)n(C)c6)n(C)c5)n(C)c4)n3)n2)n(C)c1,Activity,A549 [16],inactive
same,inhibition,[40],inactive
CC1=NN(c2ccc(C(=O)O)cc2)C(=O)/C1=C/c1ccc(-c2cc(C)c(C)cc2[N+](=O)[O-])o1,IC50,NCI-H157,6 µM
same,Activity,A549 [16],inactive
same,IC50,NCI-H460,6.3 µM
same,IC50,A549 [41],10 µM
CCCCCCCCCCCCCCCc1cccc(O)c1C(=O)O,inhibition,[25],Dose-dependent effect
